Screening results from PubChem.
Rows were chosen to be rich in hits. Some 2.4% of all compounds tested hit in one or more screens of this group.
MT stabilize HCS – stabilizes microtubules in HeLa cells | HeLa tubulin immunostaining HCS, 24 h; share of cells brighter than vehicle mean+2SD | % tubulin-high responders, % at 10 µM | 200,000 tested, 0.83% active;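 active = plate Z-score above 3 for both tubulin-high and condensed-nucleus cell shares, with cell loss under 80%, at 10 µM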;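 note: anti alpha tubulin signal scored within the nucleus-defined area of each cell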
ROMK mod – modulates human ROMK potassium channel activity | B-score at 10 µM | Tet-inducible ROMK, thallium flux fluorescence; actives lie on both sides | 130,000 tested, 2% active;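 active = signal ratio slope over the read window, or its plate-corrected B-score, at least 3 SD from the plate mean, either direction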;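 note: B-score of the F/F0 ratio slope over 7 to 12 s after thallium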
Target sequence (P48048 whole entry, looked up): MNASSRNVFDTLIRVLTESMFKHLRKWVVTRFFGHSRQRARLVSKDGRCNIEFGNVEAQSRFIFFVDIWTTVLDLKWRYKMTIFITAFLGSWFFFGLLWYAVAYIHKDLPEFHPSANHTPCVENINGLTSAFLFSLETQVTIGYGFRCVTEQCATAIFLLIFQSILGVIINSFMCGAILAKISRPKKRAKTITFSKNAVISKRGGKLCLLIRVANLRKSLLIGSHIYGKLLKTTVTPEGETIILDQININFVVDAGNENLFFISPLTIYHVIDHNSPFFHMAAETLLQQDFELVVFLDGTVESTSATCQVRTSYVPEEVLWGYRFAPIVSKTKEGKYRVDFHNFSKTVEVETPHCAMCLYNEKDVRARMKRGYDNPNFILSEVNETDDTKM
b-catenin transl – modulators of beta-catenin nuclear translocation | HeLa beta-catenin nuclear translocation, immunofluorescence imaging | nuclear translocation activity, % at 5 µM | 190,000 tested, 0.3% active;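 active = nuclear translocation activity above 50% at 5 µM, with a well cell count of 50 or more; inconclusive = wells under 50 cells across six images, flagged as toxic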;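 note: per-cell ratio of nuclear to cytoplasmic median beta-catenin stain intensity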
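Test system: human HeLa cells, native beta-catenin. Compound dosing: 5 µM primary single dose, 0.1% DMSO, 0.02–20 µM confirmation series. Incubation: compound exposure 24 h at 37°C. Detection: beta-catenin immunostaining with DAPI counterstain, 20x imaging, 6 fields/well. Read-out basis: Nuclear/cytoplasmic beta-catenin signal ratio, % activation.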
HSV augment – HSV replication enhancement; HSV replication augmentation in cells, fold increase; maximum fold increase; 220,000 tested, 0.005% active; AID 1956; in the data active = maximum fold increase above about 1.5; inconclusive = no clear call, values can overlap the other calls; tested in PC3 cells
INS promoter inh – TRM-6 insulin promoter activity inhibition | TRM-6 cells, insulin promoter-eGFP reporter, imaging; reporter expression induced with tamoxifen | inhibition, % at 2 µM | 130,000 tested, 0.9% active | AID 1273;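 active = inhibition above the mean plus 3 SD, with well images judged a real hit on visual review, cut at about 60% in these data, passing the limit was not always enough; inconclusive = inhibition over the cutoff but images rejected on review; inactive = inhibition not above the cutoff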
ROMK retest – confirmation of human ROMK potassium channel modulators; normalized thallium flux (F/F0 slope) at 10 µM; 3,000 tested, 54% active; AID 1917; ROMK thallium flux, fluorescence ratio; active compounds read low; shares compounds with ROMK mod;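 active = Flux at 10 µM at least 3 SD below or above vehicle control mean in one or both replicates; inconclusive = no clear call, values can overlap the other calls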
Hits are given with their value.

Screening COc1ccccc1C1SCCN1S(=O)(=O)c1cccc(C(F)(F)F)c1 (stereo unspecified) returned MT stabilize HCS inactive, ROMK mod -4.3, HSV augment inactive, INS promoter inh inactive and ROMK retest 0.066.
`O=C(NCC(c1cccs1)N1CCOCC1)c1ccccc1NS(=O)(=O)c1cc([N+](=O)[O-])ccc1Cl` (stereo unspecified) gave MT stabilize HCS inactive, b-catenin transl inactive, HSV augment inactive and ROMK retest 0.0676.
`CCOC(=O)N1CCN(S(=O)(=O)c2ccc3c(c2)OCC(=O)N3)CC1` gave MT stabilize HCS inactive, ROMK mod -2.5, b-catenin transl inactive, HSV augment inactive and ROMK retest 0.058.
For Cc1cccc(C)c1N=Cc1c(O)n(-c2nccs2)c(=O)c2ccccc12 the results were MT stabilize HCS inactive, b-catenin transl inactive and HSV augment inactive.
For CCC1CCCCN1S(=O)(=O)c1ccc(S(=O)(=O)N(Cc2cccs2)C2CC2)cc1 (stereo unspecified) the results were MT stabilize HCS inactive, b-catenin transl inactive, HSV augment inactive and ROMK retest inconclusive.
Screening CN(CC(=O)Nc1ccc(Cl)cc1)c1ccc(S(=O)(=O)N2CCCCC2)cc1[N+](=O)[O-] returned MT stabilize HCS inactive, b-catenin transl inactive and HSV augment inactive.
`CC(=O)Nc1nc2ccccc2n1CCOc1ccccc1` gave MT stabilize HCS inactive, HSV augment inactive and INS promoter inh inactive.
CCN(CC)S(=O)(=O)c1ccc(OC(C)C)c(NC(=O)c2c3c(nc4ccccc24)CCN(Cc2ccccc2)C3)c1 was read as MT stabilize HCS inactive, ROMK mod -3.04, b-catenin transl inactive, HSV augment inactive, INS promoter inh inactive and ROMK retest 0.0592.
`COc1ccc(-c2cc(C#N)nc(Cl)n2)cc1` gave ROMK mod inactive, b-catenin transl inactive and HSV augment inactive.
O=C(NNC(=O)C1CC(c2cccnc2)=NO1)Nc1cccc(F)c1 (stereo unspecified) was read as MT stabilize HCS inactive, ROMK mod inactive and b-catenin transl inactive.
For CC(=O)Nc1cccc(C(=O)/C=C/c2ccc(/C=C/C(=O)c3cccc(NC(C)=O)c3)cc2)c1 the results were MT stabilize HCS inactive, b-catenin transl inactive and HSV augment inactive.
For O=C(N/C(=C\c1cccc([N+](=O)[O-])c1)C(=O)N1CCOCC1)c1ccc([N+](=O)[O-])cc1 the results were MT stabilize HCS inactive, ROMK mod inactive, b-catenin transl inactive, HSV augment inactive and INS promoter inh inactive.
Screening COc1ccccc1-c1nn2c(-c3ccco3)nnc2s1 returned ROMK mod inactive, b-catenin transl inactive, HSV augment inactive and ROMK retest 0.057.
`CC(=O)N/N=C/c1cc(C(C)(C)C)cc(/C=N/NC(C)=O)c1O` gave ROMK mod -3.04, b-catenin transl inactive, HSV augment inconclusive and ROMK retest 0.0554.
Cc1cc(C(=O)CN2C(=O)NC(c3ccccc3)(c3ccccc3)C2=O)c(C)n1Cc1ccco1 was read as MT stabilize HCS inactive, b-catenin transl inactive and HSV augment inactive.
Screening COc1ccc(/C=N\NC(=O)c2c(C)nc3ccc(Br)cn23)cc1 returned MT stabilize HCS 20, ROMK mod 2.3, b-catenin transl 53, HSV augment inactive, INS promoter inh inactive and ROMK retest 0.098.
Screening O=C(CN1CCN(S(=O)(=O)c2ccc(Cl)s2)CC1)N1CCOCC1 returned ROMK mod -3.2, b-catenin transl inactive, HSV augment inactive and ROMK retest inactive.
For Cc1cccc(C)c1-n1c(C)cc(/C=N/NC(N)=S)c1C the results were MT stabilize HCS inactive, ROMK mod 2.8, HSV augment inactive, INS promoter inh inactive and ROMK retest inactive.
O=C(NCc1cccnc1)c1ccc(-c2ccc(Cl)cc2)o1 was read as MT stabilize HCS inactive, b-catenin transl inactive and HSV augment inactive.
Screening CN(C)CCNC(=O)/C(=C/c1ccc(-c2cccc(Cl)c2)o1)NC(=O)c1ccccc1 returned MT stabilize HCS inactive, ROMK mod -3.7, b-catenin transl inactive, HSV augment inactive, INS promoter inh inactive and ROMK retest 0.056.
For COc1coc(C(O)CN)cc1=O (stereo unspecified) the results were MT stabilize HCS inactive, ROMK mod inactive, HSV augment inactive and INS promoter inh inactive.
CCNC(=O)CC1C(=O)N(C)C(=S)N1NC(=O)c1ccc(Cl)cc1 (stereo unspecified) was read as MT stabilize HCS inactive, b-catenin transl inactive, HSV augment inactive, INS promoter inh inactive and ROMK retest inactive.
For O=S(=O)(Nc1ccc(N2CCCCC2)cc1)c1cccs1 the results were MT stabilize HCS inactive, b-catenin transl inactive and HSV augment inactive.
COC(=O)C1=C(C)N(C)C(C)=C(C(=O)OC)C1c1ccccc1C was read as MT stabilize HCS inactive, ROMK mod -4.4, b-catenin transl inactive, HSV augment inactive and ROMK retest 0.064.
For CCOC(=O)N1CCN(C(=O)Cn2ncn3nc(-c4cccs4)cc3c2=O)CC1 the results were MT stabilize HCS inactive, b-catenin transl inactive, HSV augment inactive and INS promoter inh inactive.
For C=CCN1C(=O)CS/C1=N\N=C\c1cccc([N+](=O)[O-])c1 the results were MT stabilize HCS inactive, ROMK mod inactive, b-catenin transl inactive, HSV augment inactive and INS promoter inh inactive.
`COc1ccc2[nH]c3c(N4CCN(Cc5ccc6c(c5)OCO6)CC4)ncnc3c2c1` gave MT stabilize HCS 21, ROMK mod inactive, b-catenin transl inactive and HSV augment inactive.
For COC(=O)/C(=C/c1c[nH]c2ccccc12)[N+](=O)[O-] the results were MT stabilize HCS inactive, ROMK mod -3.8, b-catenin transl inactive, HSV augment inactive and ROMK retest 0.062.
For Cc1nnc(SCC(=O)N(C)c2ccccc2)n1Cc1ccccc1 the results were MT stabilize HCS inactive, ROMK mod inactive, b-catenin transl inactive and HSV augment inactive.
For CCOc1ccc(NC(=S)Nc2ccccc2C2(C)CC2)cc1 the results were MT stabilize HCS inactive, ROMK mod inactive, b-catenin transl inactive and HSV augment inactive.
Screening Cc1cccc2cc(CN(CC3CCCO3)C(c3nnnn3Cc3ccco3)C(C)C)c(=O)[nH]c12 (stereo unspecified) returned MT stabilize HCS inactive, ROMK mod -3, b-catenin transl inactive, INS promoter inh inactive and ROMK retest inactive.
For O=C(CCCCN1CCCCC1)c1ccc2c(c1)Cc1ccccc1-2 the results were MT stabilize HCS inactive, ROMK mod -4.5, b-catenin transl inactive, HSV augment inactive, INS promoter inh inactive and ROMK retest 0.064.
Cn1cccc1C(C(=O)NC1CCCCC1)N(C(=O)Cc1cccs1)C1CC1 (stereo unspecified) was read as MT stabilize HCS inactive, ROMK mod inactive, b-catenin transl inactive and HSV augment inactive.
NCCOc1ccc(C23CC4CC(CC(C4)C2)C3)cc1 was read as MT stabilize HCS inactive, ROMK mod -2.95, b-catenin transl inactive, HSV augment inactive and ROMK retest 0.063.
Cc1c2ccccc2cc[n+]1CCCS(=O)(=O)[O-] was read as MT stabilize HCS inactive, ROMK mod inactive, b-catenin transl inactive, HSV augment inactive and INS promoter inh inactive.
